Test results as given in ChEMBL document CHEMBL4373644, “Fungal natural alkaloid schizocommunin activates the aryl hydrocarbon receptor pathway” (Medchemcomm, 2019).
pEC50: −log10 of the molar value. One block for each molecule: values may come before it.

Assays:
CYP1B1 (via AhR) [1] = target: T1, CYP1B1 (via AhR) (Homo sapiens, UniProt P35869); experiment: Agonist activity at AhR in human HuH7 cells assessed as increase in CYP1B1 expression at 10 uM after 24 hrs by microarray analysis relative to control; assay type: ADME, cell-based; conditions: read-out: FC
T1 sequence (P35869 whole entry): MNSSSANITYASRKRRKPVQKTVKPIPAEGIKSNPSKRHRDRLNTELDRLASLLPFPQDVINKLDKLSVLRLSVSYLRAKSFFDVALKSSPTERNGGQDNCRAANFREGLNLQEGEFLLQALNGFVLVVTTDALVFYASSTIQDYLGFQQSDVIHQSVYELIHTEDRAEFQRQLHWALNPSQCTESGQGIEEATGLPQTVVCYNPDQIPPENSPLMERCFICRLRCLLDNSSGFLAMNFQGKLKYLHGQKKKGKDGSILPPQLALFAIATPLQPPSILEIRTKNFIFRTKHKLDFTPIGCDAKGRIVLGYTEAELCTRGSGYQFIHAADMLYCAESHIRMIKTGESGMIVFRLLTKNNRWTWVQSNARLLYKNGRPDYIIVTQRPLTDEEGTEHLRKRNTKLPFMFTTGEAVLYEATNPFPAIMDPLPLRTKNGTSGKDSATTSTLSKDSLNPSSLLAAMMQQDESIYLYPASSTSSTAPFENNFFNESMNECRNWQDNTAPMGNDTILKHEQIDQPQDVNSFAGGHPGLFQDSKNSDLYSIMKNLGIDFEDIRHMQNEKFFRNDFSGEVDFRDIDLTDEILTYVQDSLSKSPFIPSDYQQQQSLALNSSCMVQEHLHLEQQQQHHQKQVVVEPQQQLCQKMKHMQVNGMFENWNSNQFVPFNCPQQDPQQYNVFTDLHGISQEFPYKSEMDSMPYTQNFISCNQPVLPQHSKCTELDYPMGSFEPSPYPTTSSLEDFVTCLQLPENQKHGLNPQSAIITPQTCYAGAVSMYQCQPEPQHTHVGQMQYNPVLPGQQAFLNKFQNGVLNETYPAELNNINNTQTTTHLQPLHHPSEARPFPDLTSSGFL
Method in brief: (§1)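 Transcriptome screen in Huh7 cells seeded 2.75 × 10^5 per well and treated 24 h with 10 μM or 0.5 μM compound (0.1% final DMSO) or DMSO mock. RNA isolated by column kit and profiled on microarray; expression given as fold change versus mock.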

[2] = target: T2, Aryl hydrocarbon receptor (Homo sapiens, UniProt P35869); experiment: Agonist activity at AhR in human HuH7 cells assessed as reduction in ALDH3A1 expression at 10 uM after 24 hrs by q-RT-PCR analysis relative to control; assay type: cell-based
T2 sequence (P35869 whole entry): T1 sequence (P35869 whole entry)
Method in brief: (§2)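 Huh7 hepatoma cells in DMEM with 10% FBS at 37 °C, seeded 2.75 × 10^5 per well the day before. Exposed 24 h to 10 μM or 0.5 μM compound, 0.1% final DMSO, against DMSO-only mock. RT-qPCR with 18S rRNA normalisation; fold change by 2–ΔΔCt relative to mock; n = 5; unpaired two-tailed t-test, p < 0.05.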

[3] = target: T2, Aryl hydrocarbon receptor; experiment: Agonist activity at AhR in human A549 cells assessed as increase in ALDH3A1 expression at 10 uM after 24 hrs by q-RT-PCR analysis; assay type: cell-based; conditions: a549, 24 h
Method in brief: (§3)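 A549 lung carcinoma cells grown at 37 °C in DMEM with 10% FBS, seeded 2.75 × 10^5 per well one day ahead. Treated 24 h with 10 μM or 0.5 μM compound in 0.1% final DMSO; mock was DMSO only. RNA then analysed by RT-qPCR, normalised to 18S rRNA, 2–ΔΔCt fold change vs mock; n = 3; two-tailed unpaired t-test, p < 0.05.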

Huh-7 [4] = experiment: Cytotoxicity against human HuH7 cells assessed as reduction in metabolic activity after 24 hrs by MTT assay; assay type: ADME, cell-based; conditions: Huh-7, 24 h
Method in brief: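 Huh7 cells seeded 10 000 per well, next day given serial dilutions of 0.012–200 μM (2% final DMSO) for 24 h. After a PBS wash, cells incubated 3 h with MTT at 2.5 mg mL–1; crystals dissolved in DMSO, absorbance read at 562 nm and normalised to mock; EC50 from dose–response curve.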

[5] = target: T2, Aryl hydrocarbon receptor; experiment: Agonist activity at AhR in human HuH7 cells assessed as increase in CYP1B1 expression at 10 uM after 24 hrs by RT-qPCR analysis; assay type: ADME, cell-based; method in brief: as §2
[6] = target: T2, Aryl hydrocarbon receptor; experiment: Agonist activity at AhR in human HuH7 cells assessed as increase in UGT1A expression at 10 uM after 24 hrs by RT-qPCR analysis; assay type: ADME, cell-based; method in brief: as §2
CYP1A1 (via AhR) [7] = target: T3, CYP1A1 (via AhR) (Homo sapiens, UniProt P35869); experiment: Agonist activity at AhR in human HuH7 cells assessed as increase in CYP1A1 expression at 10 uM after 24 hrs by microarray analysis relative to control; assay type: ADME, cell-based; conditions: read-out: FC; method in brief: as §1
T3 sequence (P35869 whole entry): T1 sequence (P35869 whole entry)

[8] = target: T2, Aryl hydrocarbon receptor; experiment: Agonist activity at AhR in human HuH7 cells assessed as effect on GSTA1 expression at 10 uM after 24 hrs by qRT-PCR analysis; assay type: cell-based; method in brief: as §2
[9] = target: T4, AhR (aryl hydrocarbon receptor) (Homo sapiens, UniProt P35869); experiment: Agonist activity at AhR in human HuH7 cells at 10 uM after 24 hrs by renilla luciferase reporter gene assay relative to control; assay type: cell-based; conditions: read-out: FC
T4 sequence (P35869 whole entry): T1 sequence (P35869 whole entry)
Method in brief: (§4)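 Huh7 cells seeded 20 000 per well, next day co-transfected with XRE-driven firefly luciferase (pGL4.43 luc2P/XRE) and Renilla plasmids by lipofection. A day later treated 24 h at 0.1, 0.5, 5 or 10 μM, 1% final DMSO, then lysed. Luciferase read in technical triplicate; signal normalised to Renilla and to DMSO vehicle.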

[10] = target: T2, Aryl hydrocarbon receptor; experiment: Agonist activity at AhR in human A549 cells assessed as increase in UGT1A expression at 10 uM after 24 hrs by RT-qPCR analysis; assay type: ADME, cell-based; conditions: a549, 24 h; method in brief: as §3
[11] = target: T2, Aryl hydrocarbon receptor; experiment: Agonist activity at AhR in human HuH7 cells after 24 hrs by renilla luciferase reporter gene assay; assay type: cell-based; method in brief: as §4
Huh-7 [12] = experiment: Effect on XAP2 expression in human HuH7 cells at 0.5 uM after 24 hrs by qRT-PCR analysis; assay type: ADME, cell-based; conditions: huh-7, 24 h; method in brief: as §2
CYP1A1 (via AhR) [13] = target: T3, CYP1A1 (via AhR); experiment: Agonist activity at AhR in human HuH7 cells assessed as increase in CYP1A1 expression at 0.5 uM after 24 hrs by microarray analysis relative to control; assay type: ADME, cell-based; conditions: read-out: FC; method in brief: as §1
A549 [14] = experiment: Effect on XAP2 expression in human A549 cells at 0.5 uM after 24 hrs by qRT-PCR analysis; assay type: ADME, cell-based; conditions: a549, 24 h; method in brief: as §3
[15] = target: T2, Aryl hydrocarbon receptor; experiment: Agonist activity at AhR in human HuH7 cells assessed as increase in UGT1A expression at 0.5 uM after 24 hrs by RT-qPCR analysis; assay type: ADME, cell-based; method in brief: as §2
Huh-7 [16] = experiment: Effect on AhR expression in human HuH7 cells at 0.5 uM after 24 hrs by qRT-PCR analysis; assay type: ADME, cell-based; conditions: huh-7, 24 h; method in brief: as §2
A549 [17] = experiment: Effect on AhR expression in human A549 cells at 0.5 uM after 24 hrs by qRT-PCR analysis; assay type: ADME, cell-based; conditions: a549, 24 h; method in brief: as §3
[18] = target: T2, Aryl hydrocarbon receptor; experiment: Agonist activity at AhR in human HuH7 cells assessed as effect on ALDH3A1 expression at 0.5 uM after 24 hrs by q-RT-PCR analysis; assay type: cell-based; method in brief: as §2
CYP1B1 (via AhR) [19] = target: T1, CYP1B1 (via AhR); experiment: Agonist activity at AhR in human HuH7 cells assessed as increase in CYP1B1 expression at 0.5 uM after 24 hrs by microarray analysis relative to control; assay type: ADME, cell-based; conditions: read-out: FC; method in brief: as §1
[20] = target: T2, Aryl hydrocarbon receptor; experiment: Agonist activity at AhR in human A549 cells assessed as increase in CYP1B1 expression at 0.5 uM after 24 hrs by RT-qPCR analysis; assay type: ADME, cell-based; conditions: a549, 24 h; method in brief: as §3
[21] = target: T2, Aryl hydrocarbon receptor; experiment: Agonist activity at AhR in human HuH7 cells assessed as effect on GSTA1 expression at 0.5 uM after 24 hrs by qRT-PCR analysis; assay type: cell-based; method in brief: as §2
[22] = target: T2, Aryl hydrocarbon receptor; experiment: Agonist activity at AhR in human A549 cells assessed as increase in UGT1A expression at 0.5 uM after 24 hrs by RT-qPCR analysis; assay type: ADME, cell-based; conditions: a549, 24 h; method in brief: as §3
[23] = target: T2, Aryl hydrocarbon receptor; experiment: Agonist activity at AhR in human A549 cells assessed as increase in CYP1A1 expression at 0.5 uM after 24 hrs by RT-qPCR analysis; assay type: ADME, cell-based; conditions: a549, 24 h; method in brief: as §3

fold induction at 24 h, 10 µM (CYP1B1 (via AhR) [1]): 8.6
fold change (FC) [2]: 0.65
Activity [3]: Active
Activity [5]: Active
Activity [6]: Active
fold induction at 24 h, 10 µM (CYP1A1 (via AhR) [7]): 10.5
Activity [8]: Not Active
fold induction at 24 h, 10 µM [9]: ≤ 17
Activity [10]: Active
Activity [11]: Dose-dependent effect
SMILES: O=C1Nc2ccccc2/C1=C/c1nc2ccccc2c(=O)[nH]1
pEC50 (Huh-7 [4]): 4.50

Activity (Huh-7 [12]): Not Active
fold induction at 24 h, 0.5 µM (CYP1A1 (via AhR) [13]): 3.28
Activity (A549 [14]): Not Active
Activity [15]: Active
Activity (Huh-7 [16]): Not Active
Activity (A549 [17]): Not Active
Activity [18]: Active
fold induction at 24 h, 0.5 µM (CYP1B1 (via AhR) [19]): 1.35
Activity [20]: Active
Activity [21]: Not Active
Activity [11]: Dose-dependent effect
Activity [22]: Active
Activity [23]: Active
SMILES: O=C1Nc2ccccc2/C1=C\c1nnc2ccccc2c1Cl
pEC50 (Huh-7 [4]): 5.02
